Sampled rows, rich in hits. Any-hit rate of the full collection: about 3.5%.
MrgX1 ag = agonists of human MrgX1 receptor, primary screen, HEK293 cells, Fluo-4 calcium flux. B-score at 10 µM. Fluo-4 calcium fluorescence, agonist mode; stronger effect = higher value. 310,000 compounds, 0.44% hits;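 active = calcium response B-score plate-corrected fluorescence ratio at least 3 library SD, with starting fluorescence B-score inside 5 SD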
Target sequence (Q96LB2 whole entry, looked up): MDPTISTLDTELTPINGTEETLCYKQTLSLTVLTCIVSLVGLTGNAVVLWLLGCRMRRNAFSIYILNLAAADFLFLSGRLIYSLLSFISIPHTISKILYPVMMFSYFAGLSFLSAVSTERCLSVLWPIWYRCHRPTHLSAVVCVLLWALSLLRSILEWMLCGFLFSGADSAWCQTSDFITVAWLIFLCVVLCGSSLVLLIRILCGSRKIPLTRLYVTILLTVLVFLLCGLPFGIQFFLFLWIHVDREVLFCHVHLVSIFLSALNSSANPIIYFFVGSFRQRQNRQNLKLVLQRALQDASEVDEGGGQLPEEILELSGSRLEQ
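System: HEK293 cells stably expressing human MrgX1 receptor; Dosing: test compound in the initial addition of three; Schedule: overnight plating, then 30 min 37 °C plus 30 min room-temperature dye loading; Detection: kinetic calcium dye fluorescence, Fluo-4 NW; Controls: per-plate positive and negative controls for Z′ factor.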
RGS4 inh = RGS4 inhibitors, primary screen, cell-based, HEK293 M3R inducible RGS4, calcium flux; Regulator of G-protein signaling 4 (Homo sapiens), P49798; Fluo-4 calcium flux; stronger effect = higher value; triggered by carbachol at its EC20; B-score at 10 µM; 310,000 compounds, 0.45% hits;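 active = B-score, a plate-corrected calcium signal, over three deviations above library mean, with baseline fluorescence within five deviations of library mean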;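 note: RGS4 expression induced by doxycycline in cells with stable M3 receptor; B-score is computed from the integrated fluorescence ratio over baseline after carbachol; higher B-score means a larger calcium signal and so more RGS4 inhibition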
Target sequence (P49798 whole entry, looked up): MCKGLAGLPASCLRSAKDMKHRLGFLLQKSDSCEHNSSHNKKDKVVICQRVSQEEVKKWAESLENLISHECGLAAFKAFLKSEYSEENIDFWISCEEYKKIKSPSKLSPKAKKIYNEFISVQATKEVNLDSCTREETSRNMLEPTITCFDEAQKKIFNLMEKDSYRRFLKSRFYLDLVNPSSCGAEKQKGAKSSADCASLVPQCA
MrgX1 allo act = positive allosteric modulators of MrgX1, primary screen, HEK293 cells, Fluo-4 calcium flux; Mas-related G-protein coupled receptor member X1 (Homo sapiens), Q96LB2; 310,000 compounds, 0.63% hits; B-score at 10 µM; FDSS; stronger effect = higher value;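 active = plate-corrected calcium response at least 3 library SD above typical, normal starting fluorescence, not activating the receptor alone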;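 note: compound read alongside a low EC10 to EC30 dose of BAM8-22 agonist; peak minus trough fluorescence over baseline measured at the second addition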
RGS4 act = RGS4 potentiators or activators, primary screen, cell-based, HEK293 M3R inducible RGS4, calcium flux; carbachol calcium flux Fluo4; stronger effect = lower value; B-score at 10 µM; 310,000 compounds, 0.92% hits; AID 463111, 2010;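 active = B-score of the integrated calcium signal more than 4 SD below the library mean, with starting fluorescence not abnormally high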;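 note: negative B-score means reduced calcium response which marks RGS4 activation or potentiation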
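Material: Inducible-RGS4 HEK293 cells carrying M3 receptor; also added: carbachol at ECmax as muscarinic agonist stimulus; incubation: compound preincubation 20 min at room temperature before agonist; signal: Fluo4-AM (2 µM) calcium-flux fluorescence, kinetic read; measure: integrated calcium ratio converted to B score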
MrgX1 antag = antagonists of human MrgX1 receptor, primary screen, HEK293 cells, Fluo-4 calcium flux; Mas-related G-protein coupled receptor member X1 (Homo sapiens), Q96LB2; BAM8-22 antagonism; stronger effect = lower value; B-score at 10 µM; 310,000 compounds, 1.3% hits; AID 588676, 2011;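 active = calcium-response B-score plate-corrected more than 3 library SD below zero, starting fluorescence within 5 deviations, no agonist response on first addition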;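 note: peak minus trough fluorescence over baseline after final BAM8-22 challenge near maximal dose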
RGS4 act valid = reduced carbachol calcium response, RGS4-induced M3R cells, confirmation, RGS4 activator project, cell-based, HEK293 M3R/RGS4 inducible, calcium flux, duplicate; shares compounds with RGS4 act; carbachol calcium flux Fluo4; inhibition, % at 10 µM; 1,100 compounds, 89% hits; AID 602282, 2012;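 active = inhibition above 3 SD of the buffer control wells, cut at about 41% in these data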;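 note: signal is the integrated peak-minus-minimum Fluo4 fluorescence over baseline ratio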
RGS4 act ctr = counter-screen for RGS4 activators: effect in non-induced cells | shares compounds with RGS4 act | HEK293 M3R non-induced RGS4, Fluo4 calcium flux; after carbachol challenge at its EC90 | inhibition, % at 10 µM | 1,100 compounds, 82% hits;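 active = inhibition exceeding 3 SD of buffer-only control wells, cut at about 26% in these data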;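 note: percent drop in integrated peak-minus-baseline over baseline Fluo4 ratio after carbachol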
An asterisk follows results filed as active.

Screening O=c1c2c(nc3n1CCCCC3)-c1ccccc1CC21CCCC1 returned MrgX1 ag inactive, RGS4 inh inactive, MrgX1 allo act inactive, RGS4 act -11*, MrgX1 antag inactive, RGS4 act valid 93* and RGS4 act ctr 94*.
`c1ccc(Cn2c(CN3CCCC3)nc3ccccc32)cc1` gave MrgX1 ag inactive, RGS4 inh inactive, MrgX1 allo act inactive, RGS4 act -8.5*, MrgX1 antag inactive, RGS4 act valid 0 and RGS4 act ctr 84*.
`Cc1cc(C)n2nc(SCc3nnc(SCCCCl)o3)nc2n1` gave MrgX1 ag inactive, RGS4 inh inactive, MrgX1 allo act inactive, RGS4 act -7.7*, MrgX1 antag inactive, RGS4 act valid 78* and RGS4 act ctr 35*.
For O=C1CC(=O)NC(SCC(=O)Nc2ccccc2[N+](=O)[O-])=N1 the results were MrgX1 ag inactive, RGS4 inh inactive, MrgX1 allo act inactive, RGS4 act inactive and MrgX1 antag inactive.
C[C@@]12C(=O)OC(=O)[C@]1(C)C1CCC2O1 was read as MrgX1 ag inactive, MrgX1 allo act inactive and MrgX1 antag inactive.
For Cc1ccc(NC(=S)NC2CCSc3ccccc32)cc1C (configuration not stated) the results were MrgX1 ag inactive, RGS4 inh inactive, MrgX1 allo act inactive, RGS4 act -8.8*, MrgX1 antag inactive, RGS4 act valid 92* and RGS4 act ctr 93*.
`Cc1ccc(OCC(=O)Nc2ccc3c(c2)C(=O)N(CCC(=O)O)C3=O)cc1` gave MrgX1 ag inactive, RGS4 inh inactive, MrgX1 allo act inactive, RGS4 act inactive and MrgX1 antag inactive.
CCOc1ccc(C(C)=O)cc1COC(=O)CCc1cc(OC)c(OC)c(OC)c1 was read as MrgX1 ag inactive, RGS4 inh inactive, MrgX1 allo act inactive, RGS4 act inactive and MrgX1 antag inactive.
`c1cncc(CSc2nnc(-c3cccnc3)n2Cc2ccco2)c1` gave RGS4 inh inactive and RGS4 act inactive.
Screening CC(C(=O)Nc1ccccc1C(=O)O)n1c(C(F)(F)F)nc2ccccc21 (configuration not stated) returned MrgX1 ag inactive, RGS4 inh inactive, MrgX1 allo act inactive, RGS4 act inactive and MrgX1 antag inactive.
Cc1ccc(SCCC(=O)Nc2cccc(N(C)S(C)(=O)=O)c2)cc1 was read as MrgX1 ag inactive, RGS4 inh inactive, MrgX1 allo act inactive, RGS4 act inactive and MrgX1 antag inactive.
`CCOC(=O)C1=C(C)OC(N)=C(C#N)C1c1cc2c(cc1Br)OCO2` (configuration not stated) gave MrgX1 ag inactive, RGS4 inh inactive, MrgX1 allo act inactive, RGS4 act -8.7*, MrgX1 antag inactive, RGS4 act valid 90* and RGS4 act ctr 65*.
For Cc1c(Br)c([N+](=O)[O-])nn1C(C)C(=O)N1CCc2ccccc2C1 (configuration not stated) the results were MrgX1 ag inactive, RGS4 inh inactive, MrgX1 allo act inactive, RGS4 act -9.3* and MrgX1 antag inactive.
`Cc1ccc(O)c(C(=O)c2cnc(/N=C(\N)N(C)C)nc2)c1` gave MrgX1 ag inactive, RGS4 inh inactive, MrgX1 allo act inactive, RGS4 act -8.8*, MrgX1 antag inactive, RGS4 act valid 90* and RGS4 act ctr 69*.
For O=C(NCCN1CCOCC1)/C(=C\c1ccc(F)cc1)NC(=O)c1ccccc1 the results were MrgX1 ag inactive, RGS4 inh inactive, MrgX1 allo act inactive, RGS4 act inactive and MrgX1 antag inactive.
`Nc1ccc2c(c1)C(=O)C(=O)c1ccccc1-2` gave MrgX1 ag inactive, RGS4 inh inactive, MrgX1 allo act inactive, RGS4 act -8.7*, MrgX1 antag inactive, RGS4 act valid 68* and RGS4 act ctr 48*.
For Cc1ccc(Sc2c(C#N)c(-c3ccccc3)nn2C)cc1 the results were MrgX1 ag inactive, RGS4 inh inactive, MrgX1 allo act inactive, RGS4 act -8*, MrgX1 antag inactive, RGS4 act valid 74* and RGS4 act ctr 36*.
`CCCCOc1ccccc1Cn1c(=O)oc2ccc(C)cc21` gave MrgX1 ag inactive, RGS4 inh inactive, MrgX1 allo act inactive, RGS4 act -7.7*, MrgX1 antag inactive, RGS4 act valid 92* and RGS4 act ctr 91*.
O=C(NCCc1ccc(F)cc1)c1cccc(NC(=O)c2ccccc2)c1 was read as MrgX1 ag inactive, RGS4 inh inactive, MrgX1 allo act inactive, RGS4 act -7.7*, MrgX1 antag inactive, RGS4 act valid 56* and RGS4 act ctr 0.
Screening CC(C)(C)c1[nH]nc2c1C(Cc1ccccc1)C(C#N)=C(N)O2 (configuration not stated) returned MrgX1 ag inactive, RGS4 inh inactive, MrgX1 allo act inactive, RGS4 act -9.3*, MrgX1 antag -5.1*, RGS4 act valid 92* and RGS4 act ctr 84*.
For O=C(NCc1ccccc1)C(c1ccco1)N(C(=O)c1csnn1)c1ccccc1 (configuration not stated) the results were MrgX1 ag inactive, RGS4 inh inactive, MrgX1 allo act inactive, RGS4 act inactive and MrgX1 antag inactive.
Screening CN(C)CCCNc1ncnc2oc(-c3ccccc3)c(-c3ccccc3)c12 returned MrgX1 ag inactive, RGS4 inh inactive, MrgX1 allo act inactive, RGS4 act inactive and MrgX1 antag inactive.
For CN(c1ccccc1)S(=O)(=O)c1ccc(NC(=O)c2ccccc2)cc1 the results were MrgX1 ag inactive, RGS4 inh inactive, MrgX1 allo act inactive, RGS4 act inactive and MrgX1 antag inactive.
Screening O=C1C2CSCN2C(=O)CN1CCCN1CCN(C(c2ccccc2)c2ccccc2)CC1 (configuration not stated) returned MrgX1 ag inactive, RGS4 inh inactive, MrgX1 allo act inactive, RGS4 act -8*, MrgX1 antag inactive, RGS4 act valid 84* and RGS4 act ctr 34*.
